Structures can show the parent of a compound that is named as a salt.
What was measured:
A549 = assay: Cytotoxicity against human A549 cells after 72 hrs by SRB assay; format: functional, cell-based; conditions: A549, 72 h
Outline: (§1)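 Adherent tumour cells were seeded in 96-well plates 24 h before dosing and exposed continuously to a series of compound concentrations for 72 h. Cells were then fixed and stained with sulforhodamine B to read out cytotoxicity.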

K562 = assay: Cytotoxicity against human K562 cells after 72 hrs by trypan blue exclusion method; conditions: K562, 72 h
HT-29 = assay: Cytotoxicity against human HT29 cells after 72 hrs by SRB assay; format: functional, cell-based; conditions: HT-29, 72 h; outline: as §1

## CO[C@@H]1C[C@]2(C)[C@@H](C[C@]3(O)C=C4C=CC(=O)OC(C)(C)[C@@H]4CC[C@@H]23)C2=C1[C@H](C)[C@@H]1OC(=O)C(C)=C[C@@H]1C2 [KADLONGILACTONE C]
A549
  IC50: 1450 nM
K562
  IC50: 3610 nM
HT-29
  IC50: 2080 nM

## CC1=C[C@@H]2CC3=C([C@@H](O)C[C@]4(C)[C@H]3C[C@]3(O)C=C5C=CC(=O)OC(C)(C)[C@@H]5CC[C@@H]43)[C@H](C)[C@@H]2OC1=O [KADLONGILACTONE D]
A549
  IC50: 490 nM
K562
  IC50: 1920 nM
HT-29
  IC50: 1640 nM

## CC1=C[C@@H]2CC3=C([C@H](O)C[C@]4(C)[C@H]3C[C@]3(O)C=C5C=CC(=O)OC(C)(C)[C@@H]5CC[C@@H]43)[C@H](C)[C@@H]2OC1=O [KADLONGILACTONE A]
A549
  IC50: 1240 nM
K562
  IC50: 3440 nM
HT-29
  IC50: 1440 nM

## CC(=O)[C@]1(N)Cc2c(O)c3c(c(O)c2[C@@H](O[C@H]2C[C@H](O)[C@H](O)CO2)C1)C(=O)c1ccccc1C3=O [AMRUBICIN HYDROCHLORIDE]
A549
  IC50: 820 nM
K562
  IC50: 1260 nM
HT-29
  IC50: 4360 nM

## CO[C@H]1C[C@]2(C)[C@@H](C[C@]3(O)C=C4C=CC(=O)OC(C)(C)[C@@H]4CC[C@@H]23)C2=C1[C@H](C)[C@@H]1OC(=O)C(C)=C[C@@H]1C2 [KADLONGILACTONE E]
A549
  IC50: 880 nM
K562
  IC50: 3350 nM
HT-29
  IC50: 1320 nM

Source: ChEMBL document CHEMBL1141336, “Isolation and structure elucidation of kadlongilactones C-F from Kadsura longipedunculata by NMR spectroscopy and DFT computational methods” (J Nat Prod, 2007)
